Test results from paper PMC6606825 (Journal of Ginseng Research, 2018).

Assay: Pharmacokinetics of CK and its metabolite 20
Type: in vivo, healthy Chinese volunteers
Conditions: mean (SD)
Procedure, shortened: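 Healthy adults given one oral tablet dose fasting (overnight, or 10 h in a crossover food-effect arm); 30 subjects from the 100/200/400 mg groups were pooled with 24 from 200 mg fasting periods. Plasma was stored at −70°C, extracted with MTBE plus internal standards and assayed by LC-MS/MS. Cmax was observed and AUClast calculated by linear trapezoid, each divided by dose. The metabolite/parent ratio was also calculated. Genotyping used Sequenom MassARRAY, and log-transformed values were compared by one-way ANOVA.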

[1] = ABCG2 rs3114018 AA (first line)
[2] = ABCG2 rs3114018 AA (third line)

- Ratio 20(S)-PPD/CK Cmax/D (ABCG2 rs2725248 CC): 0.74 (0.83) %
- 20(S)-PPD AUClast/D [1]: 0.91 (0.71)
- 20(S)-PPD Cmax/D [1]: 0.03 (0.02)
- Ratio 20(S)-PPD/CK AUClast/D [1]: 4.78 (4.26) %
- Ratio 20(S)-PPD/CK Cmax/D [1]: 0.96 (0.87) %
- 20(S)-PPD AUClast/D [2]: 0.88 (0.92)
- 20(S)-PPD Cmax/D [2]: 0.03 (0.03)
- Ratio 20(S)-PPD/CK AUClast/D [2]: 5.73 (8.96) %
- Ratio 20(S)-PPD/CK Cmax/D [2]: 1.25 (1.73) %
- 20(S)-PPD AUClast/D (ABCG2 rs3114018 CA): 0.80 (0.73)
- 20(S)-PPD Cmax/D (ABCG2 rs3114018 CA): 0.03 (0.03)
- Ratio 20(S)-PPD/CK AUClast/D (ABCG2 rs3114018 CA): 3.46 (4.62) %
- Ratio 20(S)-PPD/CK Cmax/D (ABCG2 rs3114018 CA): 1.17 (1.94) %
- 20(S)-PPD AUClast/D (ABCG2 rs6857600 CC): 0.89 (0.83)
- 20(S)-PPD Cmax/D (ABCG2 rs6857600 CC): 0.03 (0.03)
- Ratio 20(S)-PPD/CK AUClast/D (ABCG2 rs6857600 CC): 4.61 (6.81) %
- Ratio 20(S)-PPD/CK Cmax/D (ABCG2 rs6857600 CC): 1.26 (1.91) %
- 20(S)-PPD AUClast/D (ABCG2 rs6857600 TC): 0.65 (0.64)
- 20(S)-PPD Cmax/D (ABCG2 rs6857600 TC): 0.02 (0.02)
- Ratio 20(S)-PPD/CK AUClast/D (ABCG2 rs6857600 TC): 2.91 (3.24) %
- Ratio 20(S)-PPD/CK Cmax/D (ABCG2 rs6857600 TC): 0.75 (0.80) %
- 20(S)-PPD AUClast/D (ABCG2 rs6857600 TT): 0.48 (0.53)
- 20(S)-PPD Cmax/D (ABCG2 rs6857600 TT): 0.02 (0.02)
- Ratio 20(S)-PPD/CK AUClast/D (ABCG2 rs6857600 TT): 4.27 (5.76) %
- Ratio 20(S)-PPD/CK Cmax/D (ABCG2 rs6857600 TT): 0.95 (1.30) %
- 20(S)-PPD AUClast/D (ABCG2 rs12505410 GG): 0.92 (0.62)
- 20(S)-PPD Cmax/D (ABCG2 rs12505410 GG): 0.03 (0.02)
- Ratio 20(S)-PPD/CK AUClast/D (ABCG2 rs12505410 GG): 3.61 (2.83) %
- Ratio 20(S)-PPD/CK Cmax/D (ABCG2 rs12505410 GG): 0.90 (0.55) %
- 20(S)-PPD AUClast/D (ABCG2 rs12505410 GT): 1.00 (0.74)
- Ratio 20(S)-PPD/CK AUClast/D (ABCG2 rs12505410 GT): 4.63 (5.21) %
- Ratio 20(S)-PPD/CK Cmax/D (ABCG2 rs12505410 GT): 1.36 (2.02) %
- 20(S)-PPD AUClast/D (ABCG2 rs12505410 TT): 0.63 (0.82)
- 20(S)-PPD Cmax/D (ABCG2 rs12505410 TT): 0.02 (0.03)
- Ratio 20(S)-PPD/CK AUClast/D (ABCG2 rs12505410 TT): 4.03 (7.68) %
- Ratio 20(S)-PPD/CK Cmax/D (ABCG2 rs12505410 TT): 0.97 (1.54) %
- 20(S)-PPD AUClast/D (ABCG2 rs17731799 GG): 0.91 (0.71)
- 20(S)-PPD Cmax/D (ABCG2 rs17731799 GG): 0.03 (0.02)
- Ratio 20(S)-PPD/CK AUClast/D (ABCG2 rs17731799 GG): 4.78 (4.26) %
- Ratio 20(S)-PPD/CK Cmax/D (ABCG2 rs17731799 GG): 0.96 (0.87) %
- 20(S)-PPD AUClast/D (ABCG2 rs17731799 GT): 0.82 (0.77)
- 20(S)-PPD Cmax/D (ABCG2 rs17731799 GT): 0.03 (0.03)
- Ratio 20(S)-PPD/CK AUClast/D (ABCG2 rs17731799 GT): 3.65 (5.14) %
- Ratio 20(S)-PPD/CK Cmax/D (ABCG2 rs17731799 GT): 1.28 (2.16) %
- 20(S)-PPD AUClast/D (ABCG2 rs17731799 TT): 0.80 (0.85)
- 20(S)-PPD Cmax/D (ABCG2 rs17731799 TT): 0.03 (0.03)
- Ratio 20(S)-PPD/CK AUClast/D (ABCG2 rs17731799 TT): 4.76 (7.86) %
- Ratio 20(S)-PPD/CK Cmax/D (ABCG2 rs17731799 TT): 1.08 (1.53) %
- 20(S)-PPD AUClast/D (CFTR rs213950 AG): 0.91 (0.99)
- 20(S)-PPD Cmax/D (CFTR rs213950 AG): 0.03 (0.04)
- Ratio 20(S)-PPD/CK AUClast/D (CFTR rs213950 AG): 4.96 (7.34) %
- Ratio 20(S)-PPD/CK Cmax/D (CFTR rs213950 AG): 1.45 (2.26) %
- 20(S)-PPD AUClast/D (CFTR rs213950 GG): 0.64 (0.54)
- 20(S)-PPD Cmax/D (CFTR rs213950 GG): 0.02 (0.02)
- Ratio 20(S)-PPD/CK AUClast/D (CFTR rs213950 GG): 2.67 (3.18) %
- Ratio 20(S)-PPD/CK Cmax/D (CFTR rs213950 GG): 0.64 (0.66) %
- 20(S)-PPD AUClast/D (CFTR rs213968 CC): 0.64 (0.55)
- 20(S)-PPD Cmax/D (CFTR rs213968 CC): 0.02 (0.02)
- Ratio 20(S)-PPD/CK AUClast/D (CFTR rs213968 CC): 2.81 (3.33) %
- Ratio 20(S)-PPD/CK Cmax/D (CFTR rs213968 CC): 0.65 (0.69) %
- 20(S)-PPD AUClast/D (CFTR rs213968 CT): 0.90 (0.98)
- 20(S)-PPD Cmax/D (CFTR rs213968 CT): 0.03 (0.04)
- Ratio 20(S)-PPD/CK AUClast/D (CFTR rs213968 CT): 4.70 (7.26) %
- Ratio 20(S)-PPD/CK Cmax/D (CFTR rs213968 CT): 1.40 (2.23) %
- 20(S)-PPD AUClast/D (CFTR rs213968 TT): 0.97 (0.49)
- 20(S)-PPD Cmax/D (CFTR rs213968 TT): 0.04 (0.02)
- Ratio 20(S)-PPD/CK AUClast/D (CFTR rs213968 TT): 5.87 (7.37) %
- Ratio 20(S)-PPD/CK Cmax/D (CFTR rs213968 TT): 1.40 (1.51) %
- 20(S)-PPD AUClast/D (CFTR rs213976 GG): 1.12 (0.43)
- 20(S)-PPD Cmax/D (CFTR rs213976 GG): 0.04 (0.02)
- Ratio 20(S)-PPD/CK AUClast/D (CFTR rs213976 GG): 7.39 (8.42) %
- Ratio 20(S)-PPD/CK Cmax/D (CFTR rs213976 GG): 1.68 (1.73) %
- 20(S)-PPD AUClast/D (CFTR rs213976 GT): 0.83 (0.78)
- 20(S)-PPD Cmax/D (CFTR rs213976 GT): 0.03 (0.03)
- Ratio 20(S)-PPD/CK AUClast/D (CFTR rs213976 GT): 4.01 (4.96) %
- Ratio 20(S)-PPD/CK Cmax/D (CFTR rs213976 GT): 1.32 (2.08) %
- 20(S)-PPD AUClast/D (CFTR rs213976 TT): 0.74 (0.87)
- 20(S)-PPD Cmax/D (CFTR rs213976 TT): 0.02 (0.03)
- Ratio 20(S)-PPD/CK AUClast/D (CFTR rs213976 TT): 3.63 (6.72) %
- Ratio 20(S)-PPD/CK Cmax/D (CFTR rs213976 TT): 0.81 (1.29) %
- 20(S)-PPD AUClast/D (CFTR rs1042077 GG): 0.97 (0.49)
- 20(S)-PPD Cmax/D (CFTR rs1042077 GG): 0.04 (0.02)
- Ratio 20(S)-PPD/CK AUClast/D (CFTR rs1042077 GG): 5.87 (7.37) %
- Ratio 20(S)-PPD/CK Cmax/D (CFTR rs1042077 GG): 1.40 (1.51) %
- 20(S)-PPD AUClast/D (CFTR rs1042077 GT): 0.92 (0.99)
- 20(S)-PPD Cmax/D (CFTR rs1042077 GT): 0.03 (0.04)
- Ratio 20(S)-PPD/CK AUClast/D (CFTR rs1042077 GT): 4.85 (7.37) %
- Ratio 20(S)-PPD/CK Cmax/D (CFTR rs1042077 GT): 1.44 (2.26) %
- 20(S)-PPD AUClast/D (CFTR rs1042077 TT): 0.68 (0.55)
- 20(S)-PPD Cmax/D (CFTR rs1042077 TT): 0.02 (0.02)
- Ratio 20(S)-PPD/CK AUClast/D (CFTR rs1042077 TT): 2.95 (3.37) %
- Ratio 20(S)-PPD/CK Cmax/D (CFTR rs1042077 TT): 0.68 (0.70) %
- 20(S)-PPD AUClast/D (CFTR rs2106155 AA): 1.09 (0.41)
- 20(S)-PPD Cmax/D (CFTR rs2106155 AA): 0.04 (0.02)
- Ratio 20(S)-PPD/CK AUClast/D (CFTR rs2106155 AA): 7.22 (7.81) %
- Ratio 20(S)-PPD/CK Cmax/D (CFTR rs2106155 AA): 1.67 (1.60) %
- 20(S)-PPD AUClast/D (CFTR rs2106155 CA): 0.88 (0.82)
- 20(S)-PPD Cmax/D (CFTR rs2106155 CA): 0.04 (0.03)
- Ratio 20(S)-PPD/CK AUClast/D (CFTR rs2106155 CA): 4.03 (5.36) %
- Ratio 20(S)-PPD/CK Cmax/D (CFTR rs2106155 CA): 1.39 (2.26) %
Compound: CC(C)=CCC[C@](C)(O)[C@H]1CC[C@]2(C)[C@@H]1[C@H](O)C[C@@H]1[C@@]3(C)CC[C@H](O)C(C)(C)[C@@H]3CC[C@]12C [20(S)-PPD, 20(S)-protopanaxadiol]
